Columns and labels:
Homo sapiens [1] = assay: Toxicity in healthy human assessed as occurrence of frequent bowel movements at 100 mg, po administered as single dose relative to control; type: organism-based; conditions: in vivo
[2] = Cmax in high fat fed healthy human at 50 mg, po administered as single dose coadministered with 100 mg of ritonavir by high-pressure liquid chromatography-tandem mass spectrometry/mass spectrometry method; type: ADME, organism-based; design: dose 50 mg, route oral; conditions: in vivo
Summary of the method: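 Fed cohort: healthy males ate an FDA-recipe high-fat breakfast (about 150/250/500-600 cal from protein/carbohydrate/fat) 30 min before a 50 mg oral dose of BILR 355 in PEG solution. Ritonavir 100 mg was given 10 h before and with the dose. Plasma was sampled over 144 h and assayed by LC-MS/MS. Noncompartmental analysis gave Cmax and Vz/F. Vss/F = CL/F·(MRTp.o. − 1/Ka).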

Homo sapiens [3] = assay: Toxicity in healthy human assessed as occurrence of maculopapular rash at 5 mg, po administered as single dose relative to control; type: organism-based; conditions: in vivo
Homo sapiens [4] = assay: Toxicity in healthy human assessed as occurrence of herpes simplex at 5 mg, po administered as single dose relative to control; type: organism-based; conditions: in vivo
Homo sapiens [5] = assay: Toxicity in healthy human assessed as occurrence of fatigue at 12.5 mg, po administered as single dose relative to control; type: organism-based; conditions: in vivo
[6] = Apparent volume of distribution at steady state in healthy human at 12.5 mg, po administered as single dose; type: ADME, organism-based; conditions: in vivo, read-out: Vss/F
Summary of the method: (§1)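 Healthy male volunteers, six active plus two placebo per dose group, single oral dose in PEG solution with 200 ml water after overnight fast; breakfast 60 to 90 min post-dose. EDTA plasma sampled predose to 144 h. Assayed by validated LC-MS/MS after protein precipitation. Noncompartmental analysis, AUC by linear up/log down trapezoidal rule; Vss = CL/F·(MRTp.o. − 1/Ka).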

[7] = Apparent volume of distribution in terminal phase in healthy human at 5 mg, po administered as single dose; type: ADME, organism-based; conditions: in vivo, read-out: Vz/F
Summary of the method: (§2)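 Single fasting oral dose of BILR 355 in PEG solution with 200 ml tap water, given to healthy males. Standard breakfast came 60-90 min after the dose. EDTA plasma was sampled predose to 144 h, stored below −18°C and assayed by LC-MS/MS after protein precipitation. Noncompartmental analysis gave Vz/F. Vss/F = CL/F·(MRTp.o. − 1/Ka), with Ka from compartmental modelling.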

[8] = Mean residence time in healthy human at 25 mg, po administered as single dose coadministered with 100 mg of ritonavir; type: ADME, organism-based; conditions: in vivo
Homo sapiens [9] = assay: Toxicity in healthy human assessed as occurrence of diarrhea at 5 mg, po administered as single dose coadministered with 100 mg of ritonavir; type: organism-based; conditions: in vivo
Homo sapiens [10] = assay: Toxicity in healthy human assessed as occurrence of migraine at 50 mg, po administered as single dose relative to control; type: organism-based; conditions: in vivo
[11] = Mean residence time in healthy human at 50 mg, po administered as single dose; type: ADME, organism-based; conditions: in vivo
[12] = Apparent volume of distribution in terminal phase in healthy human at 25 mg, po administered as single dose coadministered with 100 mg of ritonavir; type: ADME, organism-based; conditions: in vivo, read-out: Vz/F
Summary of the method: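 Healthy male volunteers, fasted overnight, got one oral dose of BILR 355 in PEG solution with 200 ml water. Ritonavir 100 mg was given 10 h before and again with the dose. Plasma was sampled (EDTA) from predose to 144 h and assayed by validated LC-MS/MS. Cmax and Vz/F came from noncompartmental analysis. Vss/F = CL/F·(MRTp.o. − 1/Ka), with Ka from compartmental modelling.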

Homo sapiens [13] = assay: Toxicity in healthy human assessed as occurrence of palpitations at 25 mg, po administered as single dose relative to control; type: organism-based; conditions: in vivo
Homo sapiens [14] = assay: Toxicity in healthy human assessed as occurrence of abdominal pain at 75 mg, po administered as single dose relative to control; type: organism-based, Abdomen; conditions: in vivo
[15] = AUC (0 to last) in healthy human at 87.5 mg, po administered as single dose coadministered with 100 mg of ritonavir; type: ADME, organism-based; design: dose 87.5 mg, route oral, time 0 - last; conditions: plasma
Summary of the method: (§3)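 Healthy male volunteers, fasted. Ritonavir 100 mg given 10 h before and again together with single oral BILR 355 in PEG solution. EDTA plasma sampled predose to 144 h. LC-MS/MS assay after protein precipitation. Noncompartmental analysis, AUC by linear up/log down trapezoidal rule; Vss = CL/F·(MRTp.o. − 1/Ka).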

[16] = Drug excretion in healthy human urine assessed as unchanged drug at 87.5 mg, po administered as single dose coadministered with 100 mg of ritonavir by high-pressure liquid chromatography-tandem mass spectrometry/mass spectrometry method; type: ADME, organism-based; conditions: read-out: Drug uptake
Summary of the method: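 Ritonavir 100 mg was given 10 h before and with one oral dose of BILR 355 in PEG solution. Urine was collected by weight as predose blank, then 0-6, 6-24 and 24-72 h, stored at −20°C and assayed by LC-MS/MS. fe = unchanged drug excreted (Ae) as a percentage of dose. Line 50: high-fat breakfast 30 min before dosing.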

Homo sapiens [17] = assay: Toxicity in healthy human assessed as occurrence of headache at 5 mg, po administered as single dose relative to control; type: organism-based; conditions: in vivo
[18] = Apparent volume of distribution at steady state in healthy human at 5 mg, po administered as single dose; type: ADME, organism-based; conditions: in vivo, read-out: Vss/F; summary of the method: as §2
[19] = AUC (0 to infinity) in healthy human at 75 mg, po administered as single dose coadministered with 100 mg of ritonavir; type: ADME, organism-based; design: dose 75 mg, route oral, time infinity; conditions: plasma; summary of the method: as §3
Homo sapiens [20] = assay: Ratio of Cmax in human at 75 mg, po in presence of 100 mg of ritonavir to Cmax in human at 75 mg, po; type: ADME, organism-based; conditions: in vivo
[21] = AUC (0 to last) in high fat fed healthy human at 50 mg, po administered as single dose coadministered with 100 mg of ritonavir; type: ADME, organism-based; design: dose 50 mg, route oral, time 0 - last; conditions: plasma
Summary of the method: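 Fed cohort of 6 healthy men given an FDA-type high-fat breakfast (about 150, 250 and 500 to 600 cal from protein, carbohydrate and fat) 30 min before dosing. Ritonavir 100 mg given 10 h earlier and again with the single oral dose in PEG solution. Plasma sampled to 144 h, LC-MS/MS, noncompartmental analysis.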

Homo sapiens [22] = assay: Toxicity in healthy human assessed as occurrence of nausea at 50 mg, po administered as single dose relative to control; type: organism-based; conditions: in vivo
[23] = Apparent oral clearance in healthy human at 62.5 mg, po administered as single dose coadministered with 100 mg of ritonavir; type: ADME, organism-based; conditions: in vivo; summary of the method: as §3
[24] = AUC (0 to infinity) in healthy human at 50 mg, po administered as single dose; type: ADME, organism-based; design: dose 50 mg, time infinity, route oral; conditions: plasma; summary of the method: as §1
Homo sapiens [25] = assay: Toxicity in healthy human assessed as occurrence of palpitations at 100 mg, po administered as single dose relative to control; type: organism-based; conditions: in vivo
[26] = AUC (0 to last) in healthy human at 37.5 mg, po administered as single dose coadministered with 100 mg of ritonavir; type: ADME, organism-based; design: dose 37.5 mg, route oral, time 0 - last; conditions: plasma; summary of the method: as §3
[27] = Mean residence time in healthy human at 12.5 mg, po administered as single dose coadministered with 100 mg of ritonavir; type: ADME, organism-based; conditions: in vivo
[28] = Renal clearance in healthy human at 100 mg, po administered as single dose by high-pressure liquid chromatography-tandem mass spectrometry/mass spectrometry method; type: ADME, organism-based, Kidney; conditions: in vivo, read-out: CL_renal (converted)

Cmax [2]: 430 ng/mL
Vd/F [6]: 1460 L
Vd/F [7]: 956 L
MRT [8]: 18.1 h
MRT [11]: 3.2 h
Vd/F [12]: 97.6 L
AUC(0-t) [15]: 11700 ng·h/mL
dose excreted [16]: 5.96%
Vd/F [18]: 1020 L
AUC(0-inf) [19]: 12300 ng·h/mL
Ratio (Homo sapiens [20]): 2.3
AUC(0-t) [21]: 7970 ng·h/mL
CL/F [23]: 141 mL/min
AUC(0-inf) [24]: 419 ng·h/mL
AUC(0-t) [26]: 5800 ng·h/mL
MRT [27]: 24.8 h
CL renal [28]: 9.85 mL/min
Compound: CCN1c2ncc(CCOc3cc[n+]([O-])c4ccccc34)cc2C(=O)N(C)c2cccnc21 [BILR 355]
Activity (Homo sapiens [1]): 0%
Activity (Homo sapiens [3]): 0%
Activity (Homo sapiens [4]): 16.7%
Activity (Homo sapiens [5]): 20%
Activity (Homo sapiens [9]): 0%
Activity (Homo sapiens [10]): 0%
Activity (Homo sapiens [13]): 0%
Activity (Homo sapiens [14]): 16.7%
Activity (Homo sapiens [17]): 0%
Activity (Homo sapiens [22]): 0%
Activity (Homo sapiens [25]): 0%
